Source: ChEMBL document CHEMBL5030505, “Assessment of NR4A Ligands That Directly Bind and Modulate the Orphan Nuclear Receptor Nurr1” (J Med Chem, 2020)

Legend:
Assay type in all cases: cell-based
[1] = target: Nuclear receptor subfamily 4 group A member 3 (Homo sapiens) (UniProt Q92570); assay: Modulation of full length human NOR1 expressed in SK-N-BE(2) cells co-transfected with luciferase reporter plasmid harboring NBRE response element assessed as increase in luciferase activity incubated for 18 by luciferase reporter gene assay; details: SKNBE2, filed as modulator, time 18.0 hrs
In short: (§1)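 Cells seeded at 1.5 million per 10-cm dish. Next day they were transfected (Lipofectamine 2000) with full-length Nur77 or NOR-1 expression plasmid, either alone (2 μg) or 1 μg plus full-length RXRα (1 μg), and 3xNBRE- or 3xNurRE-luciferase reporter (6 μg), 18 h. Cells replated at 10,000/well, 4 h, then ligand dose response added in quadruplicate for 18 h. Luciferase luminescence read.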

[2] = target: Nuclear receptor subfamily 4 group A member 2 (Homo sapiens) (UniProt P43354); assay: Modulation of full length human Nurr1 expressed in SKNBE(2) cells co-transfected with RXRalpha and luciferase reporter plasmid harboring NBRE response element assessed as increase in luciferase activity incubated for 18 hrs by luciferase reporter-gene assay; details: SKNBE2, filed as modulator
In short: (§2)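 SK-N-BE(2)-C cells were kept in 1:1 EMEM/F12 with 10% FBS at 37°C and 5% CO2. They were cotransfected with full-length Nurr1 (1 μg), full-length RXRα (1 μg) and 3xNBRE- or 3xNurRE-luc reporter (6 μg) for 18 h, replated at 10,000 cells/well for 4 h, and then treated with ligand or vehicle in quadruplicate for 18 h. The readout was luciferase luminescence as fold over vehicle, reported as mean ± s.e.m. (n=4) from 2 independent experiments, one-way ANOVA.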

[3] = target: Nuclear receptor subfamily 4 group A member 3 (Homo sapiens) (UniProt Q92570); assay: Modulation of full length human NOR1 expressed in PC12 cells co-transfected with RXRalpha and luciferase reporter plasmid harboring NurRE response element assessed as increase in luciferase activity incubated for 18 by luciferase reporter gene assay; details: PC-12, filed as modulator, time 18.0 hrs
In short: (§3)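 Full-length NOR-1 plasmid was transfected via Lipofectamine 2000, either alone (2 μg) or at 1 μg with full-length RXRα (1 μg). It was paired with a 3xNBRE or 3xNurRE luciferase reporter (6 μg), 8 μg total DNA, for 18 h. Cells were replated at 10,000/well for 4 h, then given a full ligand dose response or vehicle in quadruplicate for 18 h. Luciferase was read; no EC50/IC50 was fitted.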

[4] = target: Nuclear receptor subfamily 4immunitygroup A member 1 (Homo sapiens) (UniProt P22736); assay: Modulation of full length human Nur77 expressed in HEK293 cells co-transfected with RXRalpha and luciferase reporter plasmid harboring NBRE response element assessed as increase in luciferase activity incubated for 18 hrs by luciferase reporter gene assay; details: filed as modulator; in short: as §1
[5] = target: Nuclear receptor subfamily 4immunitygroup A member 1 (Homo sapiens) (UniProt P22736); assay: Modulation of full length human Nur77 expressed in PC12 cells co-transfected with luciferase reporter plasmid harboring NurRE response element assessed as increase in luciferase activity incubated for 18 by luciferase reporter gene assay; details: PC-12, filed as modulator, time 18.0 hrs; in short: as §1
[6] = target: Nuclear receptor subfamily 4 group A member 2 (Homo sapiens) (UniProt P43354); assay: Modulation of full length human Nurr1 expressed in HEK293T cells co-transfected with luciferase reporter plasmid harboring NBRE response element assessed as increase in luciferase activity incubated for 18 hrs by luciferase reporter-gene assay; details: filed as modulator
In short: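 Full-length Nurr1 plasmid, alone (2 μg) or 1 μg plus full-length RXRα (1 μg), cotransfected with 3xNBRE- or 3xNurRE-luciferase reporter (6 μg) using Lipofectamine 2000, 18 h. Cells replated at 10,000/well for 4 h. Four ligand concentrations, or vehicle (water, ethanol or DMSO), added in quadruplicate for 18 h. Luciferase read. Fold change vs vehicle, mean ± s.e.m., one-way ANOVA vs vehicle.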

[7] = target: Nuclear receptor subfamily 4immunitygroup A member 1 (Homo sapiens) (UniProt P22736); assay: Modulation of full length human Nur77 expressed in HEK293 cells co-transfected with RXRalpha and luciferase reporter plasmid harboring NurRE response element assessed as increase in luciferase activity incubated for 18 hrs by luciferase reporter gene assay; details: filed as modulator; in short: as §1
[8] = target: Nuclear receptor subfamily 4immunitygroup A member 1 (Homo sapiens) (UniProt P22736); assay: Modulation of full length human Nur77 expressed in PC12 cells co-transfected with RXRalpha and luciferase reporter plasmid harboring NBRE response element assessed as increase in luciferase activity incubated for 18 by luciferase reporter gene assay; details: PC-12, filed as modulator, time 18.0 hrs; in short: as §1
[9] = target: Nuclear receptor subfamily 4immunitygroup A member 1 (Homo sapiens) (UniProt P22736); assay: Modulation of full length human Nur77 expressed in PC12 cells co-transfected with luciferase reporter plasmid harboring NBRE response element assessed as increase in luciferase activity incubated for 18 by luciferase reporter gene assay; details: PC-12, filed as modulator, time 18.0 hrs; in short: as §1
[10] = target: Nuclear receptor subfamily 4 group A member 3 (Homo sapiens) (UniProt Q92570); assay: Modulation of full length human NOR1 expressed in HEK293T cells co-transfected with RXRalpha luciferase reporter plasmid harboring NurRE response element assessed as increase in luciferase activity incubated for 18 hrs by luciferase reporter gene assay; details: filed as modulator; in short: as §3
[11] = target: Nuclear receptor subfamily 4immunitygroup A member 1 (Homo sapiens) (UniProt P22736); assay: Modulation of full length human Nur77 expressed in SK-N-BE(2) cells co-transfected with RXRalpha and luciferase reporter plasmid harboring NurRE response element assessed as increase in luciferase activity incubated for 18 by luciferase reporter gene assay; details: SKNBE2, filed as modulator, time 18.0 hrs; in short: as §1
[12] = target: Nuclear receptor subfamily 4 group A member 2 (Homo sapiens) (UniProt P43354); assay: Modulation of full length human Nurr1 expressed in SKNBE(2) cells co-transfected with RXRalpha and luciferase reporter plasmid harboring NurRE response element assessed as increase in luciferase activity incubated for 18 hrs by luciferase reporter-gene assay; details: SKNBE2, filed as modulator; in short: as §2
[13] = target: Nuclear receptor subfamily 4 group A member 3 (Homo sapiens) (UniProt Q92570); assay: Modulation of full length human NOR1 expressed in HEK293 cells co-transfected with luciferase reporter plasmid harboring NBRE response element assessed as increase in luciferase activity incubated for 18 hrs by luciferase reporter gene assay; details: filed as modulator; in short: as §3
[14] = target: Nuclear receptor subfamily 4 group A member 3 (Homo sapiens) (UniProt Q92570); assay: Modulation of full length human NOR1 expressed in SK-N-BE(2) cells co-transfected with RXRalpha and luciferase reporter plasmid harboring NBRE response element assessed as increase in luciferase activity incubated for 18 by luciferase reporter gene assay; details: SKNBE2, filed as modulator, time 18.0 hrs; in short: as §1
[15] = target: Nuclear receptor subfamily 4immunitygroup A member 1 (Homo sapiens) (UniProt P22736); assay: Modulation of full length human Nur77 expressed in SK-N-BE(2) cells co-transfected with luciferase reporter plasmid harboring NurRE response element assessed as increase in luciferase activity incubated for 18 by luciferase reporter gene assay; details: SKNBE2, filed as modulator, time 18.0 hrs; in short: as §1
[16] = target: Nuclear receptor subfamily 4 group A member 2 (Homo sapiens) (UniProt P43354); assay: Modulation of full length human Nurr1 expressed in PC12 cells co-transfected with luciferase reporter plasmid harboring NBRE response element assessed as increase in luciferase activity incubated for 18 hrs by luciferase reporter-gene assay; details: PC-12, filed as modulator
In short: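 Here PC12 cells (FK-12 medium, 15% horse serum, 2.5% FBS, 37°C, 5% CO2) received full-length Nurr1 (2 μg) without RXRα, plus 3xNBRE- or 3xNurRE-luciferase reporter (6 μg), for 18 h. Cells were replated at 10,000/well for 4 h, then treated with ligand or vehicle in quadruplicate for 18 h. Luciferase luminescence was normalized to vehicle-treated cells. Results are mean ± s.e.m. (n=4) from 2 independent experiments, with one-way ANOVA against vehicle.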

[17] = target: Nuclear receptor subfamily 4immunitygroup A member 1 (Homo sapiens) (UniProt P22736); assay: Modulation of full length human Nur77 expressed in HEK293 cells co-transfected with luciferase reporter plasmid harboring NBRE response element assessed as increase in luciferase activity incubated for 18 hrs by luciferase reporter gene assay; details: filed as modulator; in short: as §1
[18] = target: Nuclear receptor subfamily 4 group A member 3 (Homo sapiens) (UniProt Q92570); assay: Modulation of full length human NOR1 expressed in PC12 cells co-transfected with luciferase reporter plasmid harboring NurRE response element assessed as increase in luciferase activity incubated for 18 by luciferase reporter gene assay; details: PC-12, filed as modulator, time 18.0 hrs; in short: as §3

Measured: Activity

Chain of Nuclear receptor subfamily 4 group A member 3 (Homo sapiens) (Q92570 whole entry): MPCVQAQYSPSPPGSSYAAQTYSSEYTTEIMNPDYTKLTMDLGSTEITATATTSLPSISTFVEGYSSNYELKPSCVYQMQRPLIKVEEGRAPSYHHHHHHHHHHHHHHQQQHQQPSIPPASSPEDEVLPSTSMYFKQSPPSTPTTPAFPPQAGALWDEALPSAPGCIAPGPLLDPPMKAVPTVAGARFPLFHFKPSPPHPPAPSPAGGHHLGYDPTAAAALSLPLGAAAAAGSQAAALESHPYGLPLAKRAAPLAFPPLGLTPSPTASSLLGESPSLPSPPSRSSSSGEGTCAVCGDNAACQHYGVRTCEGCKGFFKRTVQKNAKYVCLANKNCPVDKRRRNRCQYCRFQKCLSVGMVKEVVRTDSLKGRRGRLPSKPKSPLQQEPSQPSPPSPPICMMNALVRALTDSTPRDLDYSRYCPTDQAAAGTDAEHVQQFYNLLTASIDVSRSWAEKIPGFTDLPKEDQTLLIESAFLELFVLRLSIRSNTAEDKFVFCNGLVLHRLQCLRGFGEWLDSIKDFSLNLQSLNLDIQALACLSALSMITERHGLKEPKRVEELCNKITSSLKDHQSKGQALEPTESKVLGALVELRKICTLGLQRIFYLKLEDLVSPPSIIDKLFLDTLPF
Chain of Nuclear receptor subfamily 4 group A member 2 (Homo sapiens) (P43354 whole entry): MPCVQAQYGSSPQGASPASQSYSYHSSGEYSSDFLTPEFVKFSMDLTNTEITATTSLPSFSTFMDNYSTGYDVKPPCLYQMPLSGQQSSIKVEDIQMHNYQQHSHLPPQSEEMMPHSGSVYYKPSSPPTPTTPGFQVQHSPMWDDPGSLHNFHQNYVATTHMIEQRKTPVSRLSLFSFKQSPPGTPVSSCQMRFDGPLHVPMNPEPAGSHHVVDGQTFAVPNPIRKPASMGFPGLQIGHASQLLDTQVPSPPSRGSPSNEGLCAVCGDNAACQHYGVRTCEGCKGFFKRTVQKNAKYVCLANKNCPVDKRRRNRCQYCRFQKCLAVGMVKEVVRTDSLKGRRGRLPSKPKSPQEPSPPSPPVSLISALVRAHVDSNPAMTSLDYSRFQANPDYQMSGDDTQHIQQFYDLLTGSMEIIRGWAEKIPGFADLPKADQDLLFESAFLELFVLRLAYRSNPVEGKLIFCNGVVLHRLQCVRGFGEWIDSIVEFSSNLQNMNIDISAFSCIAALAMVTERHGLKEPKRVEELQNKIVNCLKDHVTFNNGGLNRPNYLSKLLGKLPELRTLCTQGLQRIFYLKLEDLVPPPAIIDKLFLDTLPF
Chain of Nuclear receptor subfamily 4immunitygroup A member 1 (Homo sapiens) (P22736 whole entry): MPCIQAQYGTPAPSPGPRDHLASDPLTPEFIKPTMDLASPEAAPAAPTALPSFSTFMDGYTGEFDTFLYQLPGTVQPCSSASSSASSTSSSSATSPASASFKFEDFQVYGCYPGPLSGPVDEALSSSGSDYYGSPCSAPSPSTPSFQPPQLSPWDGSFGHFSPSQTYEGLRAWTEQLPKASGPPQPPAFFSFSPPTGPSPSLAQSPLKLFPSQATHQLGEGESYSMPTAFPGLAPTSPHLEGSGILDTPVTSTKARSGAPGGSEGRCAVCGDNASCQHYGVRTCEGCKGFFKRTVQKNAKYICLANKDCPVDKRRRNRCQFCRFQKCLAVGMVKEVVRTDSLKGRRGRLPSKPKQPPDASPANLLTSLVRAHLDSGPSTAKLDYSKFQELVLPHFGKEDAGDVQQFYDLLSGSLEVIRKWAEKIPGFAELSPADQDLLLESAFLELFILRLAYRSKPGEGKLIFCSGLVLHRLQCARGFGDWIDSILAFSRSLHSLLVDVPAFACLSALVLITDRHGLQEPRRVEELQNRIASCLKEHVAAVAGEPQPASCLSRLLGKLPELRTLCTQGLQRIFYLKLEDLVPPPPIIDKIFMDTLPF

CCN(CC)Cc1cc(Nc2ccnc3cc(Cl)ccc23)ccc1O [AMODIAQUINE]
active: [1] Dose-Dependent Effect | [2] Dose-Dependent Effect | [3] Dose-Dependent Effect | [4] Dose-Dependent Effect | [5] Dose-Dependent Effect | [6] Dose-Dependent Effect | [7] Dose-Dependent Effect | [8] Dose-Dependent Effect | [9] Dose-Dependent Effect | [10] Dose-Dependent Effect | [11] Dose-Dependent Effect | [12] Dose-Dependent Effect | [13] Dose-Dependent Effect | [14] Dose-Dependent Effect | [15] Dose-Dependent Effect | [16] Dose-Dependent Effect | [17] Dose-Dependent Effect | [18] Dose-Dependent Effect

CCN(CC)CCCC(C)Nc1ccnc2cc(Cl)ccc12 (centres undefined) [CHLOROQUINE]
active: [1] Dose-Dependent Effect | [2] Dose-Dependent Effect | [3] Dose-Dependent Effect | [4] Dose-Dependent Effect | [5] Dose-Dependent Effect | [6] Dose-Dependent Effect | [7] Dose-Dependent Effect | [8] Dose-Dependent Effect | [9] Dose-Dependent Effect | [10] Dose-Dependent Effect | [11] Dose-Dependent Effect | [12] Dose-Dependent Effect | [13] Dose-Dependent Effect | [14] Dose-Dependent Effect | [15] Dose-Dependent Effect | [16] Dose-Dependent Effect | [17] Dose-Dependent Effect | [18] Dose-Dependent Effect

CCCCCCCC(=O)c1c(O)cc(O)cc1CC(=O)OCC [CYTOSPORONE B]
active: [1] Dose-Dependent Effect | [2] Dose-Dependent Effect | [3] Dose-Dependent Effect | [4] Dose-Dependent Effect | [5] Dose-Dependent Effect | [6] Dose-Dependent Effect | [7] Dose-Dependent Effect | [8] Dose-Dependent Effect | [9] Dose-Dependent Effect | [10] Dose-Dependent Effect | [11] Dose-Dependent Effect | [12] Dose-Dependent Effect | [13] Dose-Dependent Effect | [14] Dose-Dependent Effect | [15] Dose-Dependent Effect | [16] Dose-Dependent Effect | [17] Dose-Dependent Effect | [18] Dose-Dependent Effect
